Experimental data gathered from unrelated publications.
Each line is one published result; the experiments were not run side by side.
PPO3: PPO3 (Agaricus bisporus, UniProt C7FF04)
TAOK3: Serine/threonine-protein kinase TAO3 (TAOK3, Homo sapiens, UniProt Q9H2K8)
STK16: Serine/threonine-protein kinase 16 (STK16, Homo sapiens, UniProt O75716)

Compound	target	test	conditions	endpoint	value
NC/C(=C\F)COc1cccc(Cn2c(=S)[nH]c(=O)c3[nH]cnc32)c1	Sigma non-opioid intracellular receptor 1 (SIGMAR1, Homo sapiens, UniProt Q99720)	ligand displacement, radioligand	10 µM	inhibition	< 50%
Cc1cc(O)c(-c2ccc([C@@H](C)CN(C)C)cc2)c2c1[nH]c(=O)c1sccc12	Interleukin-1 receptor-associated kinase-like 2 (IRAK2, Homo sapiens, UniProt O43187)	cell-free assay, inhibitor	0.1 µM, lysate	inhibition	13.1%
C1=C/COCc2cc(ccc2OCCN2CCCC2)Nc2nccc(n2)-c2cccc(c2)COC/1	Cytoplasmic tyrosine-protein kinase BMX (BMX, Homo sapiens, UniProt P51813)	binding	0.1 µM	remaining binding	95%
CCN1/C(=C/C(C)=O)Sc2ccc(F)cc21	5-hydroxytryptamine receptor 2A (HTR2A, Homo sapiens, UniProt P28223)	ligand displacement, radioligand	10 µM	inhibition	0.75%
CC(=O)ON=C1C=CC(=C(C#N)c2ccccc2)C=C1	Aurora kinase B (AURKB, Homo sapiens, UniProt Q96GD4)	enzyme activity, inhibitor, ADP detection	20 µM	activity vs control	75%
Cc1cc(F)cc2c(CCC(=O)N[C@@H]3C(=O)NC[C@H]3O)c(-c3ccc(F)cc3)[nH]c12	Adenosine receptor A2a (ADORA2A, Homo sapiens, UniProt P29274)	cell-free assay	10 µM	inhibition	15%
Cc1ccc(CN2CCN(C(=O)/C=C/c3ccc(O)cc3O)CC2)cc1	PPO3	binding, SPR	–	kon	298 M⁻¹ s⁻¹
Cc1cc(S(=O)(=O)N[C@H]2CC[C@H](CN3CCN(c4ccc(C5CCC(=O)NC5=O)cc4F)CC3)CC2)ccc1Nc1ncc(C(F)(F)F)c(N2CCC[C@](C)(O)C2)n1 (stereo partly shown)	TAOK3	binding, competition with immobilised ligand	1 µM	remaining binding	54%
CCCCC(=O)Nc1ccc(-c2ccc3ncn(CCC)c(=O)c3c2)cn1	STK16	binding, competition with immobilised ligand	0.5 µM	remaining binding	99%
C[C@]1(O)CCCN(c2nc(Nc3ccc(S(=O)(=O)N[C@H]4CC[C@H](CN5CCN(c6ccc(C7CCC(=O)NC7=O)cc6F)CC5)CC4)cc3Cl)ncc2C(F)(F)F)C1 (stereo partly shown)	TAOK3	binding, competition with immobilised ligand	1 µM	remaining binding	82%
COc1ccc2oc(-c3ccc4nc(N)oc4c3)c/c(=N\c3ccccc3NC(=O)CCN)c2c1	Serine/threonine-protein kinase WNK1 (WNK1, Homo sapiens, UniProt Q9H4A3)	binding	1 µM	remaining binding	114%
C[C@]1(O)CCCN(c2nc(Nc3ccc(S(=O)(=O)N[C@H]4CC[C@H](CN5CCN(c6ccc(C7CCC(=O)NC7=O)cc6F)CC5)CC4)cc3F)ncc2C(F)(F)F)C1 (stereo partly shown)	STK16	binding, competition with immobilised ligand	1 µM	remaining binding	81%
O=C(CCc1cccc(O)c1)N1CCN(Cc2ccc(F)cc2)CC1	PPO3	binding, SPR	–	kon	153 M⁻¹ s⁻¹
